According to ChEMBL document CHEMBL1275322, “Synthesis and cytotoxic evaluation of 1-carboxamide and 1-amino side chain substituted β-carbolines” (Eur J Med Chem, 2010):

Key:
Assay type in all cases: functional, cell-based
769-P = experiment: Cytotoxicity against human 769-P cells by MTT assay
Outline: (§1)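 Cells grown in RPMI-1640 with 10% (v/v) fetal calf serum, 100 μg ml⁻¹ penicillin and 100 μg ml⁻¹ streptomycin at 37 °C, humidified 5% CO₂, in 96-well cultures. Compounds from DMSO stocks; final DMSO 2% (v/v) or lower. MTT staining read as optical density. IC50 is the concentration reducing OD by 50% vs untreated cells. Mean ± SD of at least five independent determinations. Top concentration 300 μM.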

786-0 = experiment: Cytotoxicity against human 786-0 cells by MTT assay; outline: as §1
HepG2 = experiment: Cytotoxicity against human HepG2 cells by MTT assay; outline: as §1
KB = experiment: Cytotoxicity against human KB cells by MTT assay; outline: as §1
CWR22R = experiment: Cytotoxicity against human 22Rv1 cells by MTT assay; outline: as §1
A-375 = experiment: Cytotoxicity against human A375 cells by MTT assay; outline: as §1
MCF7 = experiment: Cytotoxicity against human MCF7 cells by MTT assay; outline: as §1
OS-RC-2 = experiment: Cytotoxicity against human OS-RC2 cells by MTT assay; outline: as §1
HT-29 = experiment: Cytotoxicity against human HT-29 cells by MTT assay; outline: as §1
[1] = Cytotoxicity against human […] cells by MTT assay; outline: as §1

SMILES	IC50 (769-P)	IC50 (786-0)	IC50 (HepG2)	IC50 (KB)	IC50 (CWR22R)	IC50 (A-375)	IC50 (MCF7)	IC50 (OS-RC-2)	IC50 (HT-29)	IC50 [1]
NCCNc1nccc2c3ccccc3n(Cc3c(F)c(F)c(F)c(F)c3F)c12	10.4 µM	5.8 µM	12.8 µM	11.8 µM	12.5 µM	12 µM	15.1 µM	12 µM	9.9 µM	11.9 µM
CC[N+](C)(CC)CCCNC(=O)c1nccc2c1[nH]c1ccccc12	> 300 µM	> 300 µM	> 300 µM	> 300 µM	> 300 µM	> 300 µM	> 300 µM	> 300 µM	> 300 µM	> 300 µM
CCN(CC)CCCNC(=O)c1nccc2c3ccccc3n(CCCc3ccccc3)c12	61 µM	31.4 µM	22.1 µM	14 µM	26.9 µM	33.8 µM	31.4 µM	36.9 µM	53.4 µM	22.3 µM
CCCCn1c2ccccc2c2ccnc(Br)c21	> 300 µM	> 300 µM	> 300 µM	> 300 µM	236 µM	> 300 µM	256 µM	136 µM	186 µM	> 300 µM
NCCCCNc1nccc2c3ccccc3n(CCCc3ccccc3)c12	2.2 µM	2.7 µM	4 µM	11.3 µM	2.9 µM	9.5 µM	12.8 µM	4.2 µM	17.5 µM	8 µM
NCCCCCCNc1nccc2c3ccccc3n(CCCc3ccccc3)c12	13.6 µM	11.3 µM	12.1 µM	13 µM	11.5 µM	16.3 µM	17.9 µM	8.4 µM	21.5 µM	12.4 µM
Fc1c(F)c(F)c(Cn2c3ccccc3c3ccnc(Br)c32)c(F)c1F	> 300 µM	> 300 µM	> 300 µM	> 300 µM	> 300 µM	> 300 µM	> 300 µM	> 300 µM	> 300 µM	> 300 µM
CC[N+](CC)(CCCNC(=O)c1nccc2c1[nH]c1ccccc12)Cc1ccccc1	101 µM	137 µM	> 300 µM	> 300 µM	71.4 µM	> 300 µM	51.1 µM	> 300 µM	> 300 µM	> 300 µM
Fc1ccc(Cn2c3ccccc3c3ccnc(Br)c32)cc1	252 µM	> 300 µM	> 300 µM	> 300 µM	> 300 µM	> 300 µM	> 300 µM	> 300 µM	245 µM	> 300 µM
CCCCn1c2ccccc2c2ccnc(NCCN)c21	68.7 µM	18.9 µM	6.6 µM	20.5 µM	14.2 µM	22.8 µM	33.6 µM	9.3 µM	13.3 µM	25.3 µM
NCCNc1nccc2c3ccccc3n(Cc3ccc(F)cc3)c12	1.8 µM	18.8 µM	4.4 µM	19.1 µM	17.9 µM	15.6 µM	21.4 µM	16.3 µM	9.1 µM	9.7 µM
OCCNc1[nH]ccc2c3ccccc3nc1-2	272 µM	> 300 µM	130 µM	> 300 µM	136 µM	> 300 µM	> 300 µM	220 µM	> 300 µM	> 300 µM
NCCNC(=O)c1nccc2c3ccccc3n(CCCc3ccccc3)c12	32.5 µM	11.8 µM	15.9 µM	9.9 µM	10.8 µM	13.7 µM	22.3 µM	15.7 µM	17.9 µM	20 µM
NCCCCCCNC(=O)c1nccc2c1[nH]c1ccccc12	75.3 µM	72.7 µM	85.5 µM	86.9 µM	33.6 µM	37.7 µM	46.8 µM	58.5 µM	73.2 µM	109 µM
NCCNc1nccc2c3ccccc3n(CCCc3ccccc3)c12	11.1 µM	6.9 µM	13.3 µM	4.9 µM	8.6 µM	7.3 µM	9.3 µM	4.6 µM	5.6 µM	9.6 µM
Brc1nccc2c3ccccc3n(CCCc3ccccc3)c12	123 µM	> 300 µM	> 300 µM	> 300 µM	88 µM	> 300 µM	> 300 µM	93.9 µM	86.6 µM	> 300 µM
NCCNc1nccc2c1[nH]c1ccccc12	31.5 µM	31.9 µM	30.6 µM	25.4 µM	41.3 µM	33.4 µM	87.2 µM	40 µM	33.4 µM	36 µM
CCN(CC)CCCNC(=O)c1nccc2c1[nH]c1ccccc12	54 µM	111 µM	243 µM	62.3 µM	46.2 µM	107 µM	164 µM	93.9 µM	61.2 µM	174 µM
NCCNC(=O)c1nccc2c1[nH]c1ccccc12	124 µM	86.1 µM	122 µM	118 µM	124 µM	65.3 µM	80.4 µM	63.9 µM	55.6 µM	77.7 µM
